According to PMC5758876 (Nucleic Acids Research, 2017):

Tests used:
Δchp1 = test: Drug sensitivity serial dilution; assay type: cell-based, fission yeast Schizosaccharomyces pombe; details: 0 and 6 mM HU, 10-fold serial dilution
Method in brief: (§1)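 Strains were grown overnight in YEA broth (3% glucose, 0.5% yeast extract, 75 mg/l adenine) to mid-log phase and adjusted to 1 × 10^7 cells/ml. Five ten-fold serial dilutions were made, and 3 μl of each was spotted onto plates with 0 or 6 mM HU.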

Δclr3 = test: Drug sensitivity serial dilution; assay type: cell-based, fission yeast Schizosaccharomyces pombe; details: 0 and 6 mM HU, 10-fold serial dilution; compared with Δrik1, Δcid12, Δchp1
Method in brief: (§2)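 Deletion strains were cultured overnight to mid-log phase in YEA broth (3% glucose, 0.5% yeast extract, 75 mg/l adenine) and set to 1 × 10^7 cells/ml. Each culture went through five ten-fold serial dilution steps, and 3 μl spots were placed on HU-containing plates to assess growth.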

Y41FΔago1 = test: Drug sensitivity serial dilution; assay type: cell-based, fission yeast Schizosaccharomyces pombe; details: 0 and 6 mM HU, 10-fold serial dilution
Method in brief: as §1

Y41FΔchp1 = test: Drug sensitivity serial dilution; assay type: cell-based, fission yeast Schizosaccharomyces pombe; details: 0 and 6 mM HU, 10-fold serial dilution
Method in brief: as §1

Δswi6 = test: Drug sensitivity serial dilution; assay type: cell-based, fission yeast Schizosaccharomyces pombe; details: 0 and 6 mM HU, 10-fold serial dilution; compared with Δrik1, Δcid12, Δchp1
Method in brief: as §2

Δrik1 = test: Drug sensitivity serial dilution; assay type: cell-based, fission yeast Schizosaccharomyces pombe; details: 0 and 6 mM HU, 10-fold serial dilution
Method in brief: as §2

Δcid12 = test: Drug sensitivity serial dilution; assay type: cell-based, fission yeast Schizosaccharomyces pombe; details: 0 and 6 mM HU, 10-fold serial dilution
Method in brief: as §2

GFP-tagged Chp1 = test: Peptide pull-down from Chp1GFP whole cell extracts; assay type: binding, fission yeast Schizosaccharomyces pombe; details: western blot, n=3
[1] = target: biotinylated histone H3 N-terminal peptide harbouring a phosphorylated Y41; test: pull-down

NC(=O)NO [HU, hydroxyurea]
HU sensitivity (in words) (Δchp1): HU hypersensitivity
HU sensitivity (in words) (Δclr3): milder or no hypersensitivity
HU sensitivity of double mutant relative to Δago1 (in words) (Y41FΔago1): strongly suppressed HU hypersensitivity
HU sensitivity of double mutant relative to Δchp1 (in words) (Y41FΔchp1): strongly suppressed HU hypersensitivity
HU sensitivity (in words) (Δswi6): milder or no hypersensitivity
HU sensitivity (in words) (Δrik1): HU hypersensitivity
HU sensitivity (in words) (Δcid12): HU hypersensitivity

AAPATGGVKKPH RY(p)RPGTVALR EIRRYQKSTE [Y41p]
Chp1-GFP association, phosphorylated versus unmodified (Y41F) peptide (in words) (GFP-tagged Chp1): This observation was confirmed

B1: Chp1, endogenous (natural protein)
chain: MVSVKPLPDIDSNEGETDADVYEVEDILADRVNKNGINEYYIKWAGYDWYDNTWEPEQNLFGAEKVLKKWKKRKKLIAKGLLEPFDAEDNEAKKMKREKEILRQQRQKRKSELTQLSQKVKEKFKKMRKKPARRIVTIANDEEEEDDQTMDEDAFERKSMQGELKERNLTDKTSTLSTSFGETSPDVNPFYLSEWPTVTDSILLSKSLSSDAIPLKNGEIKSTMLMPSDSDNSVPGIQNSNNLENTGAFVENANSPQSNTPLSTFRHSSPLSLSPVITSDNDVANSLFFSNSTPLPSSLKIKKEAPKLETHTILVSDNSGSLTKQDILSYFAFIKGNIEVFFLKSPKKDKVCNMAYIQFDSIEQAKLAYDKGHPSWHVTLVKGKISTDMEECKVSKSILKTTPSKKANARSVSFTQTTTDTLSESEKFASNVDLDENFDFNVNVTNEDAKQLKKSVIGSSWTTVNNDWNSVSKSDQTFENDGASKVVPAGNITLNSDNSLHHSISESEDLSSASTLSDYFRFVLRVGKSLYYAGELSFDISKLKAETEHQQLLRSLVSCKQVDVLRFVTSQYLEVFGTCLTKVLSGSLCIRSDVDMTHFKNILNRGNGAGIVLGSNYTLLLFTEDNNALMNLYDCQGQSNSPFWMVIFEPLESILVEWSAKNLRPKKPYHKSQSYLSYLLQLGHIDLHKIGAFQATQILIVSKQPSPEAEELEDTFREAAIPTFRGLEIPESLFLSQNVFVFLNVSLEDDFDQLQFLTLAKRKSCKFFLFGLSLPLKSPNDSHVGTDFKKNNEPLDKLTYSQYLRPMFPKGGVVSVTLSALIKTPRLLELISPFLEIKKDSWILILPPSIVDMVKSYFVTNNPDKSLLEIQNLLNTLQRYLTNPALKNVTLYQDWDIVIDDSADVSLASTLQLYQKKNYDKYRRFVLIHELKNELTPVNGLDIVDYDEFKETFMRAIGLK
fold change against the unmodified (Y41F) peptide [1]: 2.62 fold
